Screening results (PubChem)
The list is not random: actives were taken first. Their share in the collection is about 9.4%.
Lmaj promast = inhibitors of Leishmania major promastigote growth; Leishmania major promastigotes, resazurin fluorescence viability; inhibition, % at 10 µM; actives 9% (n = 200,000); in the data active = inhibition above about 50%;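 note: promastigotes grown with compound for 44 hours at 28 °C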
Beta apoptosis = blocks beta cell apoptosis | protection from apoptosis, % (concentration not given with the values) | INS-1E cytokine-induced death, ATP luminescence, 48 h; percent of positive-control rescue, neutral wells zero | actives 0.8% (n = 300,000);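 active = Every replicate reaches about 75%, or at least half do and their mean reaches it too, limit read from the data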;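 note: higher means more ATP so stronger rescue from cytokine killing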
CSC inhib = blocks cancer stem cells; inhibition, % at 7.5 µM; actives 1.1% (n = 300,000); cancer stem cell-like cells viability, luminescence; in the data active = inhibition above about 75%; tested in HMLE shEcad cells
SKKanGAS inh = inhibitors of SKKanGAS S. pyogenes growth in kanamycin (SK-promoter or general growth effect); AID 1662; inhibition, % at 7.5 µM; BacTiter-Glo, 6 h; actives 1.3% (n = 300,000);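 active = mean replicate score, as percent of positive control median, at least 50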;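 note: strain carries kanamycin resistance gene driven by streptokinase promoter and grows in 40 µg/ml kanamycin; loss of luminescence reflects streptokinase promoter inhibition or plain growth inhibition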
Mdm2-MdmX inh = disrupts the human Mdm2-MdmX interaction | O15151+Q00987 | SaOS-2 split-luciferase Mdm2/MdmX complementation, luminescence | inhibition, % at 8 µM | actives 3% (n = 330,000);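 active = inhibition of at least 50% at 8 µM in the primary screen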
Target sequence (O15151 whole entry, looked up): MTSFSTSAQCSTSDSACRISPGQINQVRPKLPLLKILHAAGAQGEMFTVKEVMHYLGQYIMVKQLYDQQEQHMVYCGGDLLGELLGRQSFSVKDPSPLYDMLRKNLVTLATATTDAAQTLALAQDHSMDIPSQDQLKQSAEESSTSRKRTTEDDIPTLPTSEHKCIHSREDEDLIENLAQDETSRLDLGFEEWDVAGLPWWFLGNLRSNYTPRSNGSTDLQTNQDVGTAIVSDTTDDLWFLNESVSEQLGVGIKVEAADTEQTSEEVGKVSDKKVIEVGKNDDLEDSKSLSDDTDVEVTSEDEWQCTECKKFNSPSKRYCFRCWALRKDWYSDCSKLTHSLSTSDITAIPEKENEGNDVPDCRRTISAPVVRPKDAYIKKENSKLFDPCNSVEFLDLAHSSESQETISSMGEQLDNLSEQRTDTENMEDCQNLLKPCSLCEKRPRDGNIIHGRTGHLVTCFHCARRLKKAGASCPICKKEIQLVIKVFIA
Target sequence (Q00987 whole entry, looked up): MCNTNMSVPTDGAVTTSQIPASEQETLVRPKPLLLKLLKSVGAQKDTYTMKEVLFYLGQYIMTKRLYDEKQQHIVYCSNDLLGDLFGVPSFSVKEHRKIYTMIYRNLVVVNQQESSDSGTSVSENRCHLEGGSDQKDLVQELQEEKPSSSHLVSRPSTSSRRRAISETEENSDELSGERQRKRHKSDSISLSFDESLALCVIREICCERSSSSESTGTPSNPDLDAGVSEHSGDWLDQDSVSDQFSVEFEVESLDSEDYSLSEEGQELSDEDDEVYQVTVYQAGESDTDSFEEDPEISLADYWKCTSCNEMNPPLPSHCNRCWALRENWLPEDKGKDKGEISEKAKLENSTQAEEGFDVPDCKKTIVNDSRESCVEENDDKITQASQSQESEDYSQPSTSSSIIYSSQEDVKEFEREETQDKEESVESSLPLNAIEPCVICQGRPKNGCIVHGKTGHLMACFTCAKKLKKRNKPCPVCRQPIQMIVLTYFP
T cruzi inh = blocks replication of Trypanosoma cruzi; T. cruzi beta-gal in NIH3T3, luminescence, 90 h; inhibition, % (concentration not given with the values); actives 1.4% (n = 300,000);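 active = mean inhibition across valid replicates above about 55%, limit read from the data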;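 note: signal also drops with host cell toxicity which is not excluded here; higher percent means less beta-gal luminescence so fewer parasites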
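Incubation – ≥90 h infection period, 3 h prior cell attachment · System – NIH/3T3 fibroblasts plus reporter T. cruzi · Doses – compound pinned at 50 nL/well, DMSO · Read-out basis – percent inhibition of parasite-derived β-gal signal · Signal – luminescent β-galactosidase signal after 60 min lysis · Also added – 5000 T. cruzi trypomastigotes/well · Medium – Low-serum DMEM with 2% FBS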
Numbers stand for hits.

`Cc1ccc(C)c(N2CCN(C(=O)Nc3ccc4c(c3)N(C)C(=O)CS4)CC2)c1` gave Lmaj promast 50, Beta apoptosis inactive, SKKanGAS inh inactive, Mdm2-MdmX inh inactive and T cruzi inh inactive.
For CCc1ccccc1NC(=S)NC1CC2CCCC(C1)N2Cc1cccs1 (stereo not given) the results were Lmaj promast 79, Beta apoptosis inactive, CSC inhib inactive, SKKanGAS inh inactive, Mdm2-MdmX inh inactive and T cruzi inh inactive.
CC(C)(C)C1CCC(OC(=O)C[N+]2(C)CCCCC2)CC1 (stereo not given) was read as Lmaj promast 74.7, Beta apoptosis inactive, CSC inhib inactive, SKKanGAS inh inactive, Mdm2-MdmX inh inactive and T cruzi inh inactive.
Screening O=C(CSc1nncs1)Nc1cc(-c2ccccc2)nn1-c1ccccc1 returned Lmaj promast 50.8, Beta apoptosis inactive, SKKanGAS inh inactive, Mdm2-MdmX inh inactive and T cruzi inh inactive.
For CS(=O)(=O)N(CC(=O)NCCSCc1ccccc1)c1ccccc1Br the results were Beta apoptosis inactive, CSC inhib inactive, SKKanGAS inh inactive, Mdm2-MdmX inh inactive and T cruzi inh inactive.
CCN1CCN(c2nc(-c3cccnc3)nc3ccccc23)CC1 was read as Lmaj promast 54, Beta apoptosis inactive, CSC inhib inactive, SKKanGAS inh inactive, Mdm2-MdmX inh inactive and T cruzi inh inactive.
O=[N+]([O-])c1cc([N+](=O)[O-])c(Oc2cc(F)ccc2F)cc1NN1CCCCC1 was read as Beta apoptosis inactive, CSC inhib inactive, SKKanGAS inh inactive, Mdm2-MdmX inh inactive and T cruzi inh inactive.
For O=C(c1cc(F)c(F)cc1Cl)N1CCN(c2ccc([N+](=O)[O-])c3ncccc23)CC1 the results were Lmaj promast 57.4, Beta apoptosis inactive, CSC inhib inactive, SKKanGAS inh inactive, Mdm2-MdmX inh inactive and T cruzi inh inactive.
For CC(C)n1cnnc1SCC(=O)Nc1cccc(S(=O)(=O)N(C)c2ccccc2)c1 the results were Beta apoptosis inactive, CSC inhib inactive, SKKanGAS inh inactive, Mdm2-MdmX inh inactive and T cruzi inh inactive.
Fc1ccc(-c2csc(=S)[nH]2)cc1 was read as Lmaj promast 93.0, Beta apoptosis inactive, CSC inhib inactive, SKKanGAS inh inactive, Mdm2-MdmX inh inactive and T cruzi inh inactive.
C/C=C\C(=O)Nc1cccc(C2=NOC3(C2)C[C@@H](C(N)=O)N(C(=O)CC(c2ccccc2)c2ccccc2)C3)c1 (stereo not given in full) was read as Beta apoptosis inactive, CSC inhib inactive, SKKanGAS inh inactive, Mdm2-MdmX inh inactive and T cruzi inh inactive.
For O=C(NCC(c1ccco1)N1CCc2ccccc21)c1ccccc1F (stereo not given) the results were Beta apoptosis inactive, CSC inhib inactive, SKKanGAS inh inactive, Mdm2-MdmX inh inactive and T cruzi inh inactive.
`O=C(CNC(=O)c1ccc(F)cc1)N/N=C/c1ccc(O)c([N+](=O)[O-])c1` gave Lmaj promast 56.1, CSC inhib inactive, SKKanGAS inh inactive, Mdm2-MdmX inh inactive and T cruzi inh inactive.
`CC(C)N1C(=O)CCN(C=O)c2ccccc21` gave Lmaj promast inactive, Beta apoptosis inactive, CSC inhib inactive, Mdm2-MdmX inh inactive and T cruzi inh inactive.
For CN(C)c1nc2ncn(Cc3ccccc3)c2c(=O)[nH]1 the results were Beta apoptosis inactive, CSC inhib inactive, SKKanGAS inh inactive, Mdm2-MdmX inh inactive and T cruzi inh inactive.
`c1ccc2c(N3CCCCCC3)nc(-c3ccncc3)nc2c1` gave Lmaj promast 87, Beta apoptosis inactive, CSC inhib inactive, SKKanGAS inh inactive, Mdm2-MdmX inh inactive and T cruzi inh inactive.
`CN(Cc1ccccc1)C(=O)c1ccc(NC(=O)Cc2cccc(NC(=O)C3CCCN(C(=O)C4CCCC4)C3)c2)cc1` (stereo not given) gave Beta apoptosis inactive, CSC inhib inactive and Mdm2-MdmX inh inactive.
For COCCNC(=O)c1c(N)n(CCC2=CCCCC2)c2nc3ccccc3nc12 the results were Lmaj promast 100, Beta apoptosis inactive, CSC inhib inactive, SKKanGAS inh inactive, Mdm2-MdmX inh inactive and T cruzi inh inactive.
COc1ccc(NC(=S)N2CCN(C(=O)C3CCCO3)CC2)cc1 (stereo not given) was read as Beta apoptosis inactive, CSC inhib inactive, SKKanGAS inh inactive, Mdm2-MdmX inh inactive and T cruzi inh inactive.
Screening Cc1ccc2c(c1)c1c(n2CCc2ccc(C)nc2)CCN(C)C1 returned Beta apoptosis inactive, CSC inhib inactive and Mdm2-MdmX inh inactive.
`CC12CCC(C(=O)N(CSC(=S)N/N=C\c3ccccc3O)C1=O)C2(C)C` (stereo not given) gave Lmaj promast 85.3, Beta apoptosis inactive, SKKanGAS inh 107.9, Mdm2-MdmX inh inactive and T cruzi inh inactive.
CCNC(=S)Nc1cccc(S(=O)(=O)NC2=NCCC2)c1 was read as Lmaj promast inactive, Beta apoptosis inactive, CSC inhib inactive, SKKanGAS inh inactive, Mdm2-MdmX inh inactive and T cruzi inh inactive.
For Cc1ccc(S(=O)(=O)CC(=O)N(CCCN(C)C)c2nc3ccc(C)cc3s2)cc1 the results were Beta apoptosis inactive, CSC inhib inactive, SKKanGAS inh inactive, Mdm2-MdmX inh inactive and T cruzi inh 65.
For CCN(CC)C(=O)[C@H]1C[C@H](CC(=O)NCCCN(C)C)C(=O)N2CCc3c([nH]c4cc(-c5ccco5)ccc34)[C@]12C the results were Mdm2-MdmX inh inactive.
For CCC(=O)Nc1nc2ccc([N+](=O)[O-])cc2s1 the results were Beta apoptosis inactive, SKKanGAS inh inactive, Mdm2-MdmX inh inactive and T cruzi inh 62.5.
`CCCN1CCN(C(=O)Cn2cnc3ccc(S(=O)(=O)N4CCC(C)CC4)cc3c2=O)CC1` gave Lmaj promast 93, CSC inhib inactive, SKKanGAS inh inactive, Mdm2-MdmX inh inactive and T cruzi inh inactive.
For CCOc1ccc(S(=O)(=O)N2CCN(CC(O)COc3cccc([N+](=O)[O-])c3)CC2)cc1 (stereo not given) the results were Beta apoptosis inactive, SKKanGAS inh inactive, Mdm2-MdmX inh inactive and T cruzi inh inactive.
O=C(O)c1ccc(N=Cc2c(O)ccc3oc4c(c23)CCCC4)cc1 was read as Beta apoptosis inactive, CSC inhib inactive, SKKanGAS inh inactive, Mdm2-MdmX inh inactive and T cruzi inh inactive.
Screening COc1ccccc1N(C)S(=O)(=O)c1ccc(C(=O)OCC(=O)N2CCC2)cc1 returned Lmaj promast 83.4, Beta apoptosis inactive, CSC inhib inactive, SKKanGAS inh inactive, Mdm2-MdmX inh inactive and T cruzi inh inactive.
`O=C(NC1CCCCC1)C(c1cccs1)N(Cc1cccs1)C(=O)c1cccs1` (stereo not given) gave Lmaj promast 99, Beta apoptosis inactive, CSC inhib inactive, SKKanGAS inh inactive, Mdm2-MdmX inh inactive and T cruzi inh inactive.
`CCOC(=O)N1CCN(C(=O)Cc2ccccc2[N+](=O)[O-])CC1` gave Beta apoptosis inactive, CSC inhib inactive, SKKanGAS inh inactive, Mdm2-MdmX inh inactive and T cruzi inh inactive.
For C=CCNc1nc(Nc2ccc([N+](=O)[O-])cc2)nc(OC)n1 the results were Lmaj promast inactive, Beta apoptosis inactive, CSC inhib inactive, SKKanGAS inh inactive, Mdm2-MdmX inh inactive and T cruzi inh inactive.
